GSIS activator – primary screen for activators of insulin secretion dependent on glucose, INS-1E cells, GLuc reporter luminescence; activation, % at 16.6 µM; AID 743287; INS-1E GLuc reporter insulin secretion, 2-3 h; actives 0.61% (n = 370,000);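 active = lowest replicate activation of at least 40%, so every replicate reaches that level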;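 note: 0% = median of neutral control wells and 100% = median of IBMX positive control wells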
E-selectin induc – induces E-selectin expression in human endothelial cells; HUVEC E-selectin immunofluorescence imaging; normalized: neutral wells 0, TNF-alpha wells 100; P16581; actives 0.37% (n = 260,000); AID 686992; activation, % at 7.58 µM;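 active = mean E-selectin-positive cell signal at least 10% of the positive control, reached in at least 60% of replicates, without over 20% cell loss; inconclusive = no rule given, readout overlaps actives, possibly toxicity-flagged; inactive = the rest, including those meeting only one limit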
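material = human umbilical vein endothelial cells (HUVEC), E-selectin induction | quantity = 3,000 cells/well | medium = EGM-2 growth medium on 0.1% gelatin-coated wells | technique = immunofluorescence imaging | read-out basis = % PE-positive cells | control set = TNF-alpha positive control, DMSO neutral control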
RAD54 inh – inhibitors of human RAD54 branch migration | RAD54 Holliday junction branch migration, FAM/BHQ fluorescence | inhibition, % at 10.4 µM | actives 0.14% (n = 360,000) | AID 602329;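 active = mean normalized replicate activity at least 40 and at least half of replicates scoring 40 or more; inconclusive = only one of the two criteria met; inactive = mean below 40 and under half of replicates reaching 40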;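 note: 0% = median of neutral control wells and 100% = median of positive control wells; inhibitors cause a drop in the FAM fluorescence signal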
MLL AF4-AF9 inh – inhibitors of human MLL-AF4/AF9 interaction; P42568; AlphaScreen, biotin-AF4 peptide binding to FLAG-AF9; inhibition, % at 10 µM; actives 0.47% (n = 350,000);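 active = every replicate reaching a set inhibition limit, whatever the replicate mean, cut at about 25% in these data; inconclusive = mean inhibition reaches that limit but some replicates miss it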;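 note: 0% = plate neutral control median and 100% = total signal loss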
Target sequence (P42568 whole entry, looked up): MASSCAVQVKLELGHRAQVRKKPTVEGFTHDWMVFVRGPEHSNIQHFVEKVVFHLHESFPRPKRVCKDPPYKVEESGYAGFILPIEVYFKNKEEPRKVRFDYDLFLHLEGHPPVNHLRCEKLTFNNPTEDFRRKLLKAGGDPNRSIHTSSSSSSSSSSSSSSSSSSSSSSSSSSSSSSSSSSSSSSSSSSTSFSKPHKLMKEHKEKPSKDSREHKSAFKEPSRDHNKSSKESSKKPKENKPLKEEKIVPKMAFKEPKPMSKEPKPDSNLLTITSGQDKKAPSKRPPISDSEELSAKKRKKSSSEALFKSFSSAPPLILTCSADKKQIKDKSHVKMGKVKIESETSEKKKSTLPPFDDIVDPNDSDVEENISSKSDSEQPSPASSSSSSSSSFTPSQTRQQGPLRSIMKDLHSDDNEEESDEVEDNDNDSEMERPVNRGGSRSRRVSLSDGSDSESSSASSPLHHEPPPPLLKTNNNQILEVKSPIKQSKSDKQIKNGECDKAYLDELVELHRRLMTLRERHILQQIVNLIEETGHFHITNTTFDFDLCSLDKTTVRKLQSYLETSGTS
Ecoli rRNA inh – selective bacterial rRNA inhibition in E. coli. E. coli WT GFP vs humanized-ribosome RFP mutants, fluorescence, 24 h; stronger effect = lower value; DMSO median 0, no signal -100. GFP signal change (wild-type ribosome), % (no concentration beside the values). actives 1.6% (n = 350,000);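 active = significant combined selectivity score with lowered wild-type GFP, culture density cut under 30%, mutant RFP and density less affected; inactive = any of these conditions unmet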
RAD52 inh – RAD52 (human) annealing inhibition; actives 0.46% (n = 360,000); recombinant RAD52 DNA annealing, FRET fluorescence; inhibition, % at 18.7 µM; AID 651710; P43351;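 active = every replicate showing at least 50% inhibition; inconclusive = mean inhibition at least 50% but not in every replicate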
An asterisk follows results filed as active; ? = inconclusive; / = no result shown. In the library only some 2.6% were active in any assay of this set; here they are far more common.

SMILES	GSIS activator	E-selectin induc	RAD54 inh	MLL AF4-AF9 inh	Ecoli rRNA inh	RAD52 inh
C[C@H]1CCCCO[C@@H](CN(C)C(=O)Nc2ccccc2)[C@@H](C)CN([C@@H](C)CO)C(=O)c2cc(N(C)C)ccc2O1	-9	0	-5	-10	-4	7
Cc1ccc(S(=O)(=O)NCCNc2ccccc2[N+](=O)[O-])cc1	2	/	/	4	-24	-5
O=C(N[C@@H]1CC[C@@H](CCNS(=O)(=O)c2cccc(Cl)c2)O[C@H]1CO)c1ccncc1	-4	0	4	0	-1	-2
CNC[C@@H]1Oc2cc(C#Cc3cccc(OC)c3)ccc2S(=O)(=O)N([C@H](C)CO)C[C@H]1C	4	0	-3	11	0	-22
C[C@H](CO)N1C[C@H](C)[C@@H](CN(C)Cc2ccc(C(=O)O)cc2)Oc2ccc(NC(=O)Nc3ccc(F)cc3)cc2CC1=O	-1	38*	2	0	0	3
O=C(CSc1ncn[nH]1)c1ccccc1	/	/	-6	/	/	/
CCN(c1ccccc1)c1nc(Cl)nc2c1cnn2C	46*	1	6	-14	-24	-29
Cc1ccc(C)c(-c2cc(C(=O)N/N=C/c3cccnc3)c3ccccc3n2)c1	1	/	-3	3	-20*	-7
COc1ccc(CCNC(=O)CSc2cccc3cccnc23)cc1OC	41*	/	7	-19	-2	-5
O=C(COc1ccccc1)Nc1ccc(Cl)c(-c2nc3ncccc3o2)c1	/	/	2	/	/	/
C[C@@H]1CCCCO[C@@H](CN(C)C(=O)Nc2ccc(F)cc2)[C@H](C)CN([C@H](C)CO)C(=O)c2cc(NS(C)(=O)=O)ccc2O1	-11	0	1	2	0	-2
CC(=O)Oc1ccc(/C=C2/CCc3ccccc3C2=O)cc1	1	3	0	-2	-31*	-10
OC[C@@H]1[C@@H](c2ccc(-c3cccnc3)cc2)[C@H]2CN(CC3CCOCC3)CCCCN12	/	/	5	1	/	11
O=C(NCC[C@@H]1CC[C@@H](NC(=O)Nc2cc(F)ccc2F)[C@H](CO)O1)Nc1ccc(F)cc1	-3	0	16	22	-3	56*
COc1cc(OC)cc(C(=O)NC(C)c2ccc(Br)cc2)c1 (stereo unspecified)	9	0	-5	-1	16	-16
COc1cc(O)c(C(CC(=O)N2CCCC(C)C2)c2ccc(N(C)C)cc2)c(OC)c1 (stereo unspecified)	-14	0	-4	19	-1	-12
CCOC(=O)C1=CN(CC)S(=O)(=O)NC1c1ccccc1 (stereo unspecified)	4	/	-2	-2	14	-6
COc1ccc(-c2cnc(N)nc2-c2ccc(OC)cc2O)cc1	20	/	-5	/	-28*	4
O=C(O)CCN1C(=O)/C(=C\c2cccc(OCC(=O)Nc3ccc(Cl)cc3)c2)SC1=S	-4	/	5	-23	-30*	-26
C[C@H](CO)N1C[C@H](C)[C@@H](CN(C)C(=O)Nc2ccc3c(c2)OCO3)Oc2ccc(NS(C)(=O)=O)cc2CC1=O	9	-2	3	-6	0	1
O=C(Nc1cccnc1)c1cccc(S(=O)(=O)N2CCc3ccccc32)c1	-24	/	/	3	-30	-6
COc1ccc2cc3cc(C(=O)NCCCN4CCOCC4)oc3nc2c1	/	/	60*	/	/	/
COc1ccc(Cl)cc1C(=O)Nc1cc(=O)n(C)c(=O)n1C	3	0	-1	49*	5	-5
COc1cccc(CNc2nc3cc(-c4ccc(C(=O)N5CCN(C)CC5)cc4)sc3c(=O)n2C)c1	2	0	18	2	-3	20
Cc1ccc(C)c(OCC(=O)N/N=C/c2c(C)nn(-c3ccccc3)c2Cl)c1C	297*	/	/	/	/	/
SMILES	GSIS activator	E-selectin induc	RAD54 inh	MLL AF4-AF9 inh	Ecoli rRNA inh	RAD52 inh
CC1CCCC(NCC(O)COC(c2ccc(F)cc2)c2ccc(F)cc2)C1C (stereo unspecified)	5	2	11	9	-53*	44
C[C@H](O)C#Cc1ccc2c(c1)O[C@@H](CN(C)CC1CCOCC1)[C@@H](C)CN([C@H](C)CO)S2(=O)=O	13	-1	0	/	4	/
COc1ccc(S(=O)(=O)N(Cc2ccco2)Cc2cc3ccccc3[nH]c2=O)cc1	7	/	-4	-3	-13	-9
O=C(/C=C/c1ccccc1)N(Cc1cccc(Cl)c1)C1CCS(=O)(=O)C1 (stereo unspecified)	4	3	/	1	-35*	-7
Cc1ccc(C(=O)NCCN2C3=NC[C@H](Cc4ccc(O)cc4)N3C[C@H]2Cc2ccc(O)cc2)cc1Br	28	0	12	29*	-57	26
COc1ccc(-c2nc(C#N)c(NCCc3ccccc3)o2)cc1OC	/	/	-6	/	/	/
COc1cc(C(=O)O/N=C2\C=CC(=O)C=C2C)cc(OC)c1OC	-2	/	/	-1	9	-2
C[C@@H]1CCCCO[C@H](CN(C)C(=O)Nc2ccc3c(c2)OCO3)[C@H](C)CN([C@H](C)CO)C(=O)c2cc(NC(=O)Nc3ccc(F)cc3)ccc2O1	-7	0	0	4	3	-6
Cc1ccc2nc(SCC(=O)N(CC(C)C)c3c(N)n(Cc4ccccc4)c(=O)[nH]c3=O)[nH]c2c1	-28	0	1	27*	-9	-15
COc1ccc2[nH]cc(C(=O)NCCc3ccccc3)c(=O)c2c1	12	0	5	1	-21*	-2
CO[C@H]1CN(C)C(=O)c2cc(NC(=O)c3cc(C)on3)ccc2OC[C@H](C)NC[C@H]1C	11	0	-8	-1	1	-3
CCOC(=O)CCCCC(=O)c1[nH]c(=O)[nH]c1CSCCO	15	/	15	77*	4	3
Cc1nc(N2CCN(c3ccccn3)CC2)c2c(C)c(C(=O)Nc3ccc(F)cc3F)sc2n1	0	2	-3	5	1	0
C[C@H](CO)N1C[C@H](C)[C@@H](CN(C)S(C)(=O)=O)Oc2ccc(NC(=O)CCCCCC(=O)Nc3ccccc3N)cc2CC1=O	0	36*	1	12	7	-12
C[C@@H]1CN([C@H](C)CO)C(=O)c2cc(NC(=O)Cc3ccccc3)ccc2O[C@@H](C)CCCCO[C@@H]1CN(C)C(=O)c1ccncc1	2	/	-6	0	2	-7
CN(C)Cc1ccccc1Sc1ccc2c(c1)CCCC2	54*	3	-3	?	-42	12
Cc1cccc(OCCN2C(=O)C(=O)c3cc(C)ccc32)c1	-30	/	2	/	-45	-15
